Measurements reported in ChEMBL document CHEMBL5058577, “EUbOPEN Chemogenomics Library 2 (Multiplex)” (2022).

Test system: U2OS
Test: Multiplex assay against U2OS
Assay type: toxicity, cell-based
Settings: human
Summary of the method: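 Compound was added to live cells that had been stained at seeding with Hoechst33342, BioTracker Green Microtubule Cytoskeleton Dye, MitoTracker Red and Annexin V Alexa Fluor 680, and imaging followed on a CQ1 microscope at 37°C and 5% CO2. CellPathfinder machine-learning gating divided cells into Hoechst high-intensity objects or normal cells, normal cells into healthy, pyknosed or fragmented nuclei, and pyknosed cells into mitotic or apoptotic. Tubulin, mitochondrial-mass and membrane-permeability phenotypes are per cents of healthy-nucleus cells.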

[1] = 12 h, 1 µM, compound concentration 1 uM, replicate 1
[2] = 12 h, 1 µM, compound concentration 1 uM, replicate 2
[3] = 12 h, 10 µM, compound concentration 10 uM, replicate 1
[4] = 12 h, 10 µM, compound concentration 10 uM, replicate 2
[5] = 24 h, 1 µM, compound concentration 1 uM, replicate 1
[6] = 24 h, 1 µM, compound concentration 1 uM, replicate 2
[7] = 24 h, 10 µM, compound concentration 10 uM, replicate 1
[8] = 24 h, 10 µM, compound concentration 10 uM, replicate 2
[9] = 48 h, 1 µM, compound concentration 1 uM, replicate 1
[10] = 48 h, 1 µM, compound concentration 1 uM, replicate 2
[11] = 48 h, 10 µM, compound concentration 10 uM, replicate 1
[12] = 48 h, 10 µM, compound concentration 10 uM, replicate 2

## CC(C)(C)c1ccc(CSc2cnn(C(C)(C)C)c(=O)c2Cl)cc1 [PYRIDABEN]
[1]
  Population Apoptotic (%): 79%
  Population Fragmented Nuclei (%): 28%
  Population Healthy Nuclei (%): 61%
  Population Hoechst High Intensity Objects (%): 3%
  Population Membrane Permeable-Phenotype (%): 3%
  Population Mitochondria Different-Phenotype (%): 1%
  Population Mitotic Cells (%): 20%
  Population Normal (%): 97%
  Population Pyknosed Nuclei (%): 9%
  Population Tubulin-Different-Phenotype (%): 2%
  Total Cell Count: 267
[2]
  Population Apoptotic (%): 63%
  Population Fragmented Nuclei (%): 11%
  Population Healthy Nuclei (%): 81%
  Population Hoechst High Intensity Objects (%): 0%
  Population Membrane Permeable-Phenotype (%): 4%
  Population Mitotic Cells (%): 36%
  Population Normal (%): 99%
  Population Pyknosed Nuclei (%): 7%
  Population Tubulin-Different-Phenotype (%): 3%
  Total Cell Count: 152
[3]
  Population Apoptotic (%): 83%
  Population Fragmented Nuclei (%): 28%
  Population Healthy Nuclei (%): 57%
  Population Hoechst High Intensity Objects (%): 1%
  Population Membrane Permeable-Phenotype (%): 5%
  Population Mitochondria Different-Phenotype (%): 5%
  Population Mitotic Cells (%): 16%
  Population Normal (%): 98%
  Population Pyknosed Nuclei (%): 14%
  Population Tubulin-Different-Phenotype (%): 3%
  Total Cell Count: 209
[4]
  Population Apoptotic (%): 87%
  Population Fragmented Nuclei (%): 15%
  Population Healthy Nuclei (%): 73%
  Population Hoechst High Intensity Objects (%): 0%
  Population Mitochondria Different-Phenotype (%): 2%
  Population Mitotic Cells (%): 12%
  Population Normal (%): 100%
  Population Pyknosed Nuclei (%): 11%
  Population Tubulin-Different-Phenotype (%): 2%
  Total Cell Count: 141
[5]
  Population Apoptotic (%): 83%
  Population Fragmented Nuclei (%): 28%
  Population Healthy Nuclei (%): 58%
  Population Hoechst High Intensity Objects (%): 1%
  Population Membrane Permeable-Phenotype (%): 4%
  Population Mitochondria Different-Phenotype (%): 1%
  Population Mitotic Cells (%): 16%
  Population Normal (%): 98%
  Population Pyknosed Nuclei (%): 13%
  Population Tubulin-Different-Phenotype (%): 1%
  Total Cell Count: 286
[6]
  Population Apoptotic (%): 100%
  Population Fragmented Nuclei (%): 19%
  Population Healthy Nuclei (%): 75%
  Population Hoechst High Intensity Objects (%): 2%
  Population Membrane Permeable-Phenotype (%): 3%
  Population Mitotic Cells (%): 0%
  Population Normal (%): 97%
  Population Pyknosed Nuclei (%): 5%
  Total Cell Count: 186
[7]
  Population Apoptotic (%): 80%
  Population Fragmented Nuclei (%): 22%
  Population Healthy Nuclei (%): 61%
  Population Hoechst High Intensity Objects (%): 2%
  Population Membrane Permeable-Phenotype (%): 8%
  Population Mitochondria Different-Phenotype (%): 3%
  Population Mitotic Cells (%): 19%
  Population Normal (%): 97%
  Population Pyknosed Nuclei (%): 15%
  Population Tubulin-Different-Phenotype (%): 6%
  Total Cell Count: 234
[8]
  Population Fragmented Nuclei (%): 19%
  Population Healthy Nuclei (%): 68%
  Population Hoechst High Intensity Objects (%): 1%
  Population Membrane Permeable-Phenotype (%): 6%
  Population Mitochondria Different-Phenotype (%): 1%
  Population Mitotic Cells (%): 20%
  Population Normal (%): 98%
  Population Pyknosed Nuclei (%): 12%
  Population Tubulin-Different-Phenotype (%): 2%
  Total Cell Count: 167
[9]
  Population Apoptotic (%): 76%
  Population Fragmented Nuclei (%): 26%
  Population Healthy Nuclei (%): 63%
  Population Hoechst High Intensity Objects (%): 3%
  Population Membrane Permeable-Phenotype (%): 6%
  Population Mitochondria Different-Phenotype (%): 3%
  Population Mitotic Cells (%): 23%
  Population Normal (%): 96%
  Population Pyknosed Nuclei (%): 9%
  Population Tubulin-Different-Phenotype (%): 3%
  Total Cell Count: 361
[10]
  Population Apoptotic (%): 84%
  Population Fragmented Nuclei (%): 19%
  Population Healthy Nuclei (%): 70%
  Population Hoechst High Intensity Objects (%): 6%
  Population Membrane Permeable-Phenotype (%): 5%
  Population Mitotic Cells (%): 15%
  Population Normal (%): 93%
  Population Tubulin-Different-Phenotype (%): 2%
  Total Cell Count: 212
[11]
  Population Apoptotic (%): 90%
  Population Fragmented Nuclei (%): 20%
  Population Healthy Nuclei (%): 64%
  Population Hoechst High Intensity Objects (%): 4%
  Population Membrane Permeable-Phenotype (%): 9%
  Population Mitochondria Different-Phenotype (%): 4%
  Population Mitotic Cells (%): 10%
  Population Normal (%): 95%
  Population Pyknosed Nuclei (%): 14%
  Population Tubulin-Different-Phenotype (%): 6%
  Total Cell Count: 280
[12]
  Population Apoptotic (%): 95%
  Population Fragmented Nuclei (%): 16%
  Population Healthy Nuclei (%): 70%
  Population Hoechst High Intensity Objects (%): 3%
  Population Membrane Permeable-Phenotype (%): 5%
  Population Mitochondria Different-Phenotype (%): 6%
  Population Mitotic Cells (%): 4%
  Population Normal (%): 96%
  Population Pyknosed Nuclei (%): 13%
  Population Tubulin-Different-Phenotype (%): 4%
  Total Cell Count: 191

## Cc1c(Cc2ccc3ccccc3n2)c2cc(F)ccc2n1CC(=O)O [TIMAPIPRANT]
[1]
  Population Apoptotic (%): 84%
  Population Fragmented Nuclei (%): 21%
  Population Healthy Nuclei (%): 69%
  Population Hoechst High Intensity Objects (%): 2%
  Population Membrane Permeable-Phenotype (%): 3%
  Population Mitochondria Different-Phenotype (%): 1%
  Population Mitotic Cells (%): 16%
  Population Normal (%): 97%
  Population Pyknosed Nuclei (%): 8%
  Population Tubulin-Different-Phenotype (%): 1%
  Total Cell Count: 298
[2]
  Population Apoptotic (%): 83%
  Population Fragmented Nuclei (%): 22%
  Population Healthy Nuclei (%): 70%
  Population Hoechst High Intensity Objects (%): 1%
  Population Membrane Permeable-Phenotype (%): 4%
  Population Mitochondria Different-Phenotype (%): 4%
  Population Normal (%): 98%
  Population Pyknosed Nuclei (%): 6%
  Population Tubulin-Different-Phenotype (%): 3%
  Total Cell Count: 94
[3]
  Population Apoptotic (%): 75%
  Population Fragmented Nuclei (%): 30%
  Population Healthy Nuclei (%): 62%
  Population Hoechst High Intensity Objects (%): 2%
  Population Membrane Permeable-Phenotype (%): 4%
  Population Mitochondria Different-Phenotype (%): 1%
  Population Mitotic Cells (%): 25%
  Population Normal (%): 97%
  Population Pyknosed Nuclei (%): 6%
  Population Tubulin-Different-Phenotype (%): 2%
  Total Cell Count: 244
[4]
  Population Apoptotic (%): 68%
  Population Fragmented Nuclei (%): 12%
  Population Healthy Nuclei (%): 75%
  Population Hoechst High Intensity Objects (%): 0%
  Population Membrane Permeable-Phenotype (%): 6%
  Population Mitochondria Different-Phenotype (%): 3%
  Population Mitotic Cells (%): 31%
  Population Normal (%): 99%
  Population Pyknosed Nuclei (%): 12%
  Population Tubulin-Different-Phenotype (%): 3%
  Total Cell Count: 132
[5]
  Population Apoptotic (%): 96%
  Population Fragmented Nuclei (%): 18%
  Population Healthy Nuclei (%): 73%
  Population Hoechst High Intensity Objects (%): 1%
  Population Membrane Permeable-Phenotype (%): 6%
  Population Mitochondria Different-Phenotype (%): 3%
  Population Mitotic Cells (%): 3%
  Population Normal (%): 98%
  Population Pyknosed Nuclei (%): 7%
  Population Tubulin-Different-Phenotype (%): 4%
  Total Cell Count: 371
[6]
  Population Apoptotic (%): 100%
  Population Fragmented Nuclei (%): 19%
  Population Membrane Permeable-Phenotype (%): 7%
  Population Mitochondria Different-Phenotype (%): 2%
  Population Mitotic Cells (%): 0%
  Population Tubulin-Different-Phenotype (%): 3%
  Total Cell Count: 117
[7]
  Population Apoptotic (%): 94%
  Population Fragmented Nuclei (%): 26%
  Population Healthy Nuclei (%): 66%
  Population Hoechst High Intensity Objects (%): 1%
  Population Membrane Permeable-Phenotype (%): 6%
  Population Mitochondria Different-Phenotype (%): 2%
  Population Mitotic Cells (%): 5%
  Population Normal (%): 98%
  Population Pyknosed Nuclei (%): 6%
  Population Tubulin-Different-Phenotype (%): 3%
  Total Cell Count: 278
[8]
  Population Apoptotic (%): 72%
  Population Fragmented Nuclei (%): 18%
  Population Healthy Nuclei (%): 74%
  Population Hoechst High Intensity Objects (%): 0%
  Population Membrane Permeable-Phenotype (%): 8%
  Population Mitotic Cells (%): 27%
  Population Normal (%): 100%
  Population Pyknosed Nuclei (%): 7%
  Total Cell Count: 152
[9]
  Population Apoptotic (%): 88%
  Population Fragmented Nuclei (%): 16%
  Population Healthy Nuclei (%): 77%
  Population Hoechst High Intensity Objects (%): 1%
  Population Membrane Permeable-Phenotype (%): 4%
  Population Mitochondria Different-Phenotype (%): 3%
  Population Mitotic Cells (%): 11%
  Population Normal (%): 98%
  Population Pyknosed Nuclei (%): 6%
  Population Tubulin-Different-Phenotype (%): 3%
  Total Cell Count: 536
[10]
  Population Apoptotic (%): 90%
  Population Fragmented Nuclei (%): 22%
  Population Healthy Nuclei (%): 71%
  Population Hoechst High Intensity Objects (%): 2%
  Population Membrane Permeable-Phenotype (%): 12%
  Population Mitochondria Different-Phenotype (%): 5%
  Population Mitotic Cells (%): 10%
  Population Normal (%): 97%
  Population Tubulin-Different-Phenotype (%): 6%
  Total Cell Count: 168
[11]
  Population Apoptotic (%): 100%
  Population Fragmented Nuclei (%): 19%
  Population Healthy Nuclei (%): 74%
  Population Hoechst High Intensity Objects (%): 0%
  Population Membrane Permeable-Phenotype (%): 3%
  Population Mitochondria Different-Phenotype (%): 1%
  Population Mitotic Cells (%): 0%
  Population Normal (%): 99%
  Population Pyknosed Nuclei (%): 6%
  Population Tubulin-Different-Phenotype (%): 1%
  Total Cell Count: 392
[12]
  Population Apoptotic (%): 92%
  Population Fragmented Nuclei (%): 13%
  Population Healthy Nuclei (%): 80%
  Population Hoechst High Intensity Objects (%): 2%
  Population Membrane Permeable-Phenotype (%): 5%
  Population Mitochondria Different-Phenotype (%): 3%
  Population Mitotic Cells (%): 7%
  Population Normal (%): 97%
  Population Tubulin-Different-Phenotype (%): 3%
  Total Cell Count: 204
